Source: ChEMBL document CHEMBL1914326, “Synthesis and anticonvulsant properties of new acetamide derivatives of phthalimide, and its saturated cyclohexane and norbornene analogs” (Eur J Med Chem, 2011)
Active and inactive are the calls of the source. The calls are words filed in the database; no cut-off is given here.

Experiments:
Mus musculus [1] = assay: Anticonvulsant activity in CF1 albino mouse assessed as protection against maximal electroshock at 300 mg/kg, ip after 0.5 hrs; format: functional, organism-based; parameters: dose 300 mg/kg
How it was run: (§1)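 Male albino CF-1 mice in groups of eight received i.p. doses of 30, 100 and 300 mg/kg, suspended in 0.5% methylcellulose/water. Maximal electroshock seizures were tested at 0.5 and 4 h, with one additional 0.25 h reading at 100 mg/kg. The minimum dose giving protection was recorded. A dash means no activity at 300 mg/kg.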

Mus musculus [2] = assay: Anticonvulsant activity in CF1 albino mouse assessed as protection against maximal electroshock at 300 mg/kg, ip after 4 hrs; format: functional, organism-based; parameters: dose 300 mg/kg; how it was run: as §1
Mus musculus [3] = assay: Neurotoxicity in CF1 albino mouse assessed as motor impairment at 300 mg/kg, ip after 0.5 hrs by rotarod test; format: toxicity, organism-based; parameters: dose 300 mg/kg, route intraperitoneal; conditions: in vivo
How it was run: (§2)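 Acute neurotoxicity was scored on the minimal motor impairment rotorod test in male CF-1 mice. Animals in groups of eight were dosed i.p. at 30, 100 or 300 mg/kg in 0.5% methylcellulose/water and examined at 0.5 and 4 h. Untreated controls keep their balance on the rod for a prolonged time. The minimum dose causing impairment was recorded.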

Mus musculus [4] = assay: Neurotoxicity in CF1 albino mouse assessed as motor impairment at 300 mg/kg, ip after 4 hrs by rotarod test; format: toxicity, organism-based; parameters: dose 300 mg/kg, route intraperitoneal; conditions: in vivo; how it was run: as §2
Mus musculus [5] = assay: Anticonvulsant activity in CF1 albino mouse assessed as protection against subcutaneous pentylenetetrazole-induced seizures at 300 mg/kg, ip after 4 hrs; format: functional, organism-based; parameters: dose 300 mg/kg
How it was run: (§3)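 Male CF-1 mice in groups of eight were dosed i.p. at 30, 100 or 300 mg/kg in 0.5% methylcellulose/water. At 0.5 and 4 h, pentylenetetrazole 85 mg/kg (CD97 dose) was given s.c. This dose produces clonic seizures lasting at least 5 s. The minimum protective dose was recorded, with a top dose of 300 mg/kg.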

Mus musculus [6] = assay: Anticonvulsant activity in CF1 albino mouse assessed as protection against subcutaneous pentylenetetrazole-induced seizures at 300 mg/kg, ip after 0.5 hrs; format: functional, organism-based; parameters: dose 300 mg/kg; how it was run: as §3
Mus musculus [7] = assay: Anticonvulsant activity in ip dosed CF1 albino mouse assessed as protection against maximal electroshock after 0.5 hrs; format: functional; conditions: read-out: MED; how it was run: as §1
Mus musculus [8] = assay: Anticonvulsant activity in ip dosed CF1 albino mouse assessed as protection against maximal electroshock after 4 hrs; format: functional; conditions: read-out: MED; how it was run: as §1
Rattus norvegicus [9] = assay: Anticonvulsant activity in Sprague-Dawley albino rat assessed as protection against maximal electroshock at 30 mg/kg, po after 0.25 hrs; format: functional
How it was run: (§4)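 Male Sprague-Dawley rats in groups of four received 30 mg/kg p.o. as a suspension in 0.5% methylcellulose/water. Maximal electroshock seizure protection was scored at 0.25, 0.5, 1, 2 and 4 h and reported as rats protected/rats tested.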

Rattus norvegicus [10] = assay: Anticonvulsant activity in Sprague-Dawley albino rat assessed as protection against maximal electroshock at 30 mg/kg, po after 0.5 hrs; format: functional; how it was run: as §4
Rattus norvegicus [11] = assay: Anticonvulsant activity in Sprague-Dawley albino rat assessed as protection against maximal electroshock at 30 mg/kg, po after 1 hr; format: functional; how it was run: as §4
Rattus norvegicus [12] = assay: Anticonvulsant activity in Sprague-Dawley albino rat assessed as protection against maximal electroshock at 30 mg/kg, po after 2 hrs; format: functional; how it was run: as §4
Rattus norvegicus [13] = assay: Anticonvulsant activity in Sprague-Dawley albino rat assessed as protection against maximal electroshock at 30 mg/kg, po after 4 hrs; format: functional; how it was run: as §4
Rattus norvegicus [14] = assay: Neurotoxicity in Sprague-Dawley albino rat assessed as motor impairment at 30 mg/kg, po by rotarod test; format: toxicity, organism-based; parameters: dose 30 mg/kg, route oral; conditions: in vivo
How it was run: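 Male Sprague-Dawley rats in groups of four were given 30 mg/kg orally in 0.5% methylcellulose/water. Motor impairment was then assessed on the standardized minimal motor impairment rotorod test.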

Mus musculus [15] = assay: Anticonvulsant activity in ip dosed CF1 albino mouse assessed as protection against subcutaneous pentylenetetrazole-induced after 0.5 hrs; format: functional; conditions: read-out: MED; how it was run: as §3
Mus musculus [16] = assay: Anticonvulsant activity in ip dosed CF1 albino mouse assessed as protection against subcutaneous pentylenetetrazole-induced after 4 hrs; format: functional; conditions: read-out: MED; how it was run: as §3
Mus musculus [17] = assay: Neurotoxicity in ip dosed CF1 albino mouse assessed as minimum dose required to cause motor impairment after 0.5 hrs by rotarod test; format: toxicity, organism-based; conditions: in vivo; how it was run: as §2

Compound	Activity (Mus musculus [1])	Activity (Mus musculus [2])	Activity (Mus musculus [3])	Activity (Mus musculus [4])	Activity (Mus musculus [5])	Activity (Mus musculus [6])	minimal effective dose (Mus musculus [7])	minimal effective dose (Mus musculus [8])	Activity (Rattus norvegicus [9])	Activity (Rattus norvegicus [10])	Activity (Rattus norvegicus [11])	Activity (Rattus norvegicus [12])	Activity (Rattus norvegicus [13])	Activity (Rattus norvegicus [14])	minimal effective dose (Mus musculus [15])	minimal effective dose (Mus musculus [16])	MTC (Mus musculus [17])
O=C(CN1C(=O)c2ccccc2C1=O)N1CCN(CCO)CC1	inactive	inactive	Non-toxic	Non-toxic	inactive	inactive	–	–	–	–	–	–	–	–	–	–	–
O=C(CN1C(=O)c2ccccc2C1=O)N1CCN(c2ccc(Cl)cc2)CC1	–	–	Non-toxic	Non-toxic	inactive	inactive	100 mg/kg	100 mg/kg	0%	0%	0%	0%	50%	Non-toxic	–	–	–
O=C(CN1C(=O)C2C3C=CC(C3)C2C1=O)N1CCN(c2ccccc2F)CC1 (configuration not stated)	inactive	inactive	Non-toxic	Non-toxic	inactive	inactive	–	–	–	–	–	–	–	–	–	–	–
CCC1(C)CC(=O)NC1=O (configuration not stated) [ETHOSUXIMIDE]	inactive	inactive	Non-toxic	Non-toxic	–	–	–	–	–	–	–	–	–	–	100 mg/kg	300 mg/kg	–
O=C(CN1C(=O)C2CCCCC2C1=O)N1CCOCC1 (configuration not stated)	inactive	inactive	–	Non-toxic	–	inactive	–	–	–	–	–	–	–	–	–	300 mg/kg	300 mg/kg
O=C(CN1C(=O)c2ccccc2C1=O)N1CCN(c2ccccc2F)CC1	–	inactive	Non-toxic	Non-toxic	inactive	–	300 mg/kg	–	–	–	–	–	–	–	300 mg/kg	–	–
O=C(CN1C(=O)C2C3C=CC(C3)C2C1=O)N1CCN(c2cccc(Cl)c2)CC1 (configuration not stated)	inactive	inactive	Non-toxic	Non-toxic	inactive	inactive	–	–	–	–	–	–	–	–	–	–	–
O=C(CN1C(=O)c2ccccc2C1=O)N1CCN(Cc2ccccc2)CC1	inactive	inactive	Non-toxic	Non-toxic	inactive	inactive	–	–	–	–	–	–	–	–	–	–	–
O=C(CN1C(=O)C2CCCCC2C1=O)N1CCN(Cc2ccccc2)CC1 (configuration not stated)	inactive	inactive	–	Non-toxic	inactive	inactive	–	–	–	–	–	–	–	–	–	–	300 mg/kg
O=C(CN1C(=O)C2CCCCC2C1=O)N1CCN(c2cccc(Cl)c2)CC1 (configuration not stated)	inactive	inactive	Non-toxic	Non-toxic	inactive	inactive	–	–	–	–	–	–	–	–	–	–	–
O=C(CN1C(=O)C2CCCCC2C1=O)N1CCN(CCO)CC1 (configuration not stated)	inactive	inactive	Non-toxic	Non-toxic	inactive	inactive	–	–	–	–	–	–	–	–	–	–	–
O=C(CN1C(=O)C2CCCCC2C1=O)N1CCN(c2cccc(C(F)(F)F)c2)CC1 (configuration not stated)	–	inactive	Non-toxic	Non-toxic	inactive	inactive	100 mg/kg	–	–	–	–	–	–	–	–	–	–
O=C(CN1C(=O)c2ccccc2C1=O)N1CCN(c2cccc(Cl)c2Cl)CC1	inactive	–	Non-toxic	Non-toxic	inactive	inactive	–	100 mg/kg	–	–	–	–	–	–	–	–	–
O=C(CN1C(=O)C2C3C=CC(C3)C2C1=O)N1CCN(Cc2ccccc2)CC1 (configuration not stated)	inactive	inactive	Non-toxic	Non-toxic	inactive	inactive	–	–	–	–	–	–	–	–	–	–	–
O=C(CN1C(=O)C2C3C=CC(C3)C2C1=O)N1CCN(c2ccccc2)CC1 (configuration not stated)	inactive	inactive	Non-toxic	Non-toxic	inactive	inactive	–	–	–	–	–	–	–	–	–	–	–
O=C(CN1C(=O)c2ccccc2C1=O)N1CCN(c2ccccc2Cl)CC1	–	inactive	Non-toxic	Non-toxic	inactive	inactive	100 mg/kg	–	–	–	–	–	–	–	–	–	–
O=C(CN1C(=O)c2ccccc2C1=O)N1CCN(c2cccc(Cl)c2)CC1	inactive	inactive	Non-toxic	Non-toxic	inactive	inactive	–	–	–	–	–	–	–	–	–	–	–
O=C(CN1C(=O)C2CCCCC2C1=O)N1CCN(c2ccccc2)CC1 (configuration not stated)	–	inactive	Non-toxic	Non-toxic	inactive	inactive	300 mg/kg	–	–	–	–	–	–	–	–	–	–
O=C(CN1C(=O)c2ccccc2C1=O)N1CCN(c2ccccc2)CC1	–	inactive	Non-toxic	Non-toxic	inactive	inactive	100 mg/kg	–	–	–	–	–	–	–	–	–	–
O=C(CN1C(=O)C2CCCCC2C1=O)N1CCN(c2ccc(Cl)cc2)CC1 (configuration not stated)	inactive	–	Non-toxic	Non-toxic	inactive	inactive	–	300 mg/kg	–	–	–	–	–	–	–	–	–
O=C(CN1C(=O)c2ccccc2C1=O)N1CCN(c2cccc(C(F)(F)F)c2)CC1	inactive	–	Non-toxic	Non-toxic	inactive	inactive	–	100 mg/kg	–	–	–	–	–	–	–	–	–
